According to ChEMBL document CHEMBL4190332, “Design and Optimization of Benzopiperazines as Potent Inhibitors of BET Bromodomains” (ACS Med Chem Lett, 2017):

Tests used:
[1] = target: T1, Bromodomain-containing protein 4 (Homo sapiens, UniProt O60885); assay: Inhibition of His-epitope tagged BRD4 bromodomain 1 (44 to 168 residues) (unknown origin) using biotinylated K5,8,12,16 tetra-acetylated histone H4 (1 to 20 residues) peptide as substrate measured after 1 hr by Alphascreen assay
Procedure, shortened: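 Binding to the isolated BRD4 first bromodomain was measured by AlphaScreen. Each IC50 is the mean of at least two separate assay runs.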

[2] = Half life in mouse plasma; assay type: ADME, cell-free
Procedure, shortened: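 Compound stability in mouse plasma, expressed as a half-life.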

[3] = Stability in mouse liver microsomes assessed as parent compound remaining after 30 mins; assay type: ADME, microsome; conditions: read-out: Stability
Procedure, shortened: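 Compound was incubated with mouse liver microsomes for 30 minutes. The read-out was the percent of compound remaining.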

MV4-11 [4] = assay: Growth inhibition of human MV411 cells after 72 hrs by Celltiter-Glo luminescent cell viability assay; assay type: functional; conditions: MV4-11, 72 h
Procedure, shortened: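 Anti-proliferative activity was tested in MV-4-11 cells. Each GI50 is the mean of at least two separate assay runs.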

Mus musculus = assay: Reduction in MYC mRNA level in tumor of athymic Hsd:Foxn1nu mouse xenografted with human MV411 cells at 12.5 mg/kg, po administered as single dose measured after 4 hrs by qRT-PCR analysis relative to control; assay type: functional
Procedure, shortened: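 Athymic nude mice bearing MV-4-11 xenografts received a single oral dose of 12.5 mg/kg. Tumor MYC levels were compared with those of vehicle-treated mice.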

[5] = Toxicity in po dosed athymic Hsd:Foxn1nu mouse administered twice daily for 5 days; assay type: organism-based; conditions: in vivo
Procedure, shortened: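 Tolerability study in athymic nude mice given repeat oral doses twice daily for five days. The value reported is the estimated maximum tolerated dose.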

MV4-11 [6] = assay: Antitumor activity against human MV411 cells xenografted in athymic Hsd:Foxn1nu mouse assessed as tumor growth inhibition at 12.5 mg/kg, po administered twice daily for 20 days measured weekly twice during compound dosing relative to control; assay type: functional; conditions: MV4-11, po, 480 h, read-out: TGI
[7] = Drug uptake in athymic Hsd:Foxn1nu mouse plasma assessed as unbound fraction at 5 mg/kg, po administered as single dose by mass spectrometric analysis; assay type: ADME, organism-based; conditions: in vivo
[8] = target: T1, Bromodomain-containing protein 4; assay: Inhibition of BRD4 in human MV411 cells assessed as reduction in MYC mRNA expression; assay type: cell-based
[9] = Chemical stability of the compound in acid; assay type: physicochemical
[10] = Drug uptake in po dosed mouse plasma; assay type: ADME, organism-based; conditions: in vivo

Compound	IC50 [1] [µM]	half-life [2] [min]	remaining at 0.5 h [3] [%]	GI50 (MV4-11 [4]) [µM]	also measured
CC(=O)N1c2ccccc2N(C(=O)CC(C)C)C[C@@H]1C	> 50	–	–	–	–
CC(=O)N1c2ccc(-c3ccc(S(C)(=O)=O)cc3)cc2N(C(=O)C2CC2)C[C@@H]1C	1.7	> 24	100	0.83	–
CC(=O)N1c2ccccc2N(C(=O)c2ccccc2)C[C@@H]1C	> 50	–	–	–	–
CC(=O)N1c2ccc(-c3ccccc3)cc2N(C(=O)c2ccco2)C[C@@H]1C	1.6	–	–	0.35	–
CC(=O)N1c2ccc(-c3ccc(N4CCS(=O)(=O)CC4)cc3)cc2N(C(=O)C2CC2)C[C@@H]1C	0.1	> 24	95	0.22	fold change (FC) (Mus musculus): 0.2; MTD at 120 h [5]: 12.5 mg/kg; inhibition in vivo at 12.5 mg/kg (MV4-11 [6]): 100%; Drug uptake(free) [7]: Not Active; IC50 [8]: 0.46 µM
CC(=O)N1c2ccccc2N(C(=O)C2CCCC2)C[C@@H]1C	43	–	–	–	–
CC(=O)N1c2ccc(-c3cnn(C4COC4)c3)cc2N(C(=O)C2CC2)C[C@@H]1C	0.37	> 24	100	0.44	Stability [9]: Unstable
CC(=O)N1c2ccc(-c3ccc(S(C)(=O)=O)cc3)cc2N(C(=O)c2ccco2)C[C@@H]1C	1.6	–	–	0.4	–
CC(=O)N1c2ccc(-c3ccc(C(=O)N4CCNCC4)cc3)cc2N(C(=O)C2CC2)C[C@@H]1C	0.38	3	100	0.12	–
CC(=O)N1c2ccc(-c3cnn(C)c3)cc2N(C(=O)c2ccco2)C[C@@H]1C	0.38	–	–	0.21	–
CC(=O)N1c2ccccc2N(C(=O)c2ccco2)C[C@@H]1C	14	–	–	–	–
C[C@H]1CN(C(=O)c2ccco2)c2cc(-c3ccc(S(C)(=O)=O)cc3)ccc2N1C=O	> 25	–	–	–	–
CNC(=O)c1cccc(-c2ccc3c(c2)N(C(=O)c2ccco2)C[C@H](C)N3C(C)=O)c1	0.79	–	–	0.77	–
COC(=O)N1c2ccc(-c3ccc(S(C)(=O)=O)cc3)cc2N(C(=O)c2ccco2)C[C@@H]1C	0.65	22	14	0.32	–
CCC(=O)N1c2ccc(-c3ccc(S(C)(=O)=O)cc3)cc2N(C(=O)c2ccco2)C[C@@H]1C	1.4	18	11	0.55	–
CC(=O)N1c2ccc(-c3cnn(C4CNC4)c3)cc2N(C(=O)C2CC2)C[C@@H]1C	0.06	> 24	100	0.27	Drug uptake [10]: Not Active
CC(=O)N1c2ccc(-c3ccc(S(C)(=O)=O)cc3)cc2N(C(=O)OC(C)C)C[C@@H]1C	0.26	6	99	0.35	–
C[C@H]1CN(C(=O)c2ccco2)c2cc(-c3ccc(S(C)(=O)=O)cc3)ccc2N1C(=O)C1CC1	0.76	> 24	19	0.28	–
CC(=O)N1c2ccc(-c3cnn(C(C)C)c3)cc2N(C(=O)C2CC2)C[C@@H]1C	0.42	–	24	0.58	–
